# Laboratory results: ChEMBL document CHEMBL5724801, “EUbOPEN Chemogenomics Library - Multiplex” (2024)
# Where “and” joins values, the source holds several entries; their conditions need not be identical. Equal entries are not always repeated.
# System: HEK-293T
# Experiment: Multiplex assay against HEK293T
# Assay type: toxicity, cell-based
# Conditions: human
# Summary of the method: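 Compound was added to live cells that had been stained at seeding with Hoechst33342, BioTracker Green Microtubule Cytoskeleton Dye, MitoTracker Red and Annexin V Alexa Fluor 680, and imaging followed on a CQ1 microscope at 37°C and 5% CO2. CellPathfinder machine-learning gating divided cells into Hoechst high-intensity objects or normal cells, normal cells into healthy, pyknosed or fragmented nuclei, and pyknosed cells into mitotic or apoptotic. Tubulin, mitochondrial-mass and membrane-permeability phenotypes are per cents of healthy-nucleus cells.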
# [1] = 12 h, 1 µM, compound concentration 1 uM
# [2] = 12 h, 10 µM, compound concentration 10 uM
# [3] = 24 h, 1 µM, compound concentration 1 uM
# [4] = 24 h, 10 µM, compound concentration 10 uM
# [5] = 48 h, 1 µM, compound concentration 1 uM
# [6] = 48 h, 10 µM, compound concentration 10 uM
smiles,measurement,setting,value
COc1cc(NC(=O)CCN2CCC(OC(=O)Nc3ccccc3-c3ccccc3)CC2)c(Cl)cc1CNC[C@H](O)c1ccc(O)c2[nH]c(=O)ccc12 [BATEFENTEROL],Population Apoptotic (%),[1],42% and 47%
same,Population Fragmented Nuclei (%),[1],4% and 3%
same,Population Healthy Nuclei (%),[1],81% and 78%
same,Population Hoechst High Intensity Objects (%),[1],7% and 8%
same,Population Membrane Permeable-Phenotype (%),[1],0%
same,Population Mitochondria Different-Phenotype (%),[1],65% and 84%
same,Population Mitotic Cells (%),[1],57% and 52%
same,Population Normal (%),[1],92% and 91%
same,Population Pyknosed Nuclei (%),[1],14% and 17%
same,Population Tubulin-Different-Phenotype (%),[1],44% and 41%
same,Total Cell Count,[1],420 and 285
same,Population Apoptotic (%),[2],100% and 52%
same,Population Hoechst High Intensity Objects (%),[2],31% and 11%
same,Population Membrane Permeable-Phenotype (%),[2],0% and 1%
same,Population Normal (%),[2],68% and 88%
same,Population Pyknosed Nuclei (%),[2],9% and 22%
same,Population Apoptotic (%),[3],44% and 41%
same,Population Fragmented Nuclei (%),[3],9% and 7%
same,Population Healthy Nuclei (%),[3],77% and 82%
same,Population Hoechst High Intensity Objects (%),[3],5% and 8%
same,Population Membrane Permeable-Phenotype (%),[3],0%
same,Population Mitochondria Different-Phenotype (%),[3],59% and 65%
same,Population Mitotic Cells (%),[3],55% and 58%
same,Population Normal (%),[3],94% and 91%
same,Population Pyknosed Nuclei (%),[3],12% and 9%
same,Population Tubulin-Different-Phenotype (%),[3],35% and 27%
same,Total Cell Count,[3],527 and 403
same,Population Membrane Permeable-Phenotype (%),[4],0%
same,Population Mitochondria Different-Phenotype (%),[4],100% and 89%
same,Population Normal (%),[4],66% and 93%
same,Population Pyknosed Nuclei (%),[4],0% and 19%
same,Population Tubulin-Different-Phenotype (%),[4],100% and 78%
same,Population Apoptotic (%),[5],35% and 51%
same,Population Fragmented Nuclei (%),[5],15% and 13%
same,Population Healthy Nuclei (%),[5],75% and 79%
same,Population Hoechst High Intensity Objects (%),[5],3%
same,Population Membrane Permeable-Phenotype (%),[5],0%
same,Population Mitochondria Different-Phenotype (%),[5],36% and 42%
same,Population Mitotic Cells (%),[5],65% and 48%
same,Population Normal (%),[5],96%
same,Population Pyknosed Nuclei (%),[5],8% and 6%
same,Population Tubulin-Different-Phenotype (%),[5],17%
same,Total Cell Count,[5],744 and 547
same,Population Apoptotic (%),[6],100% and 57%
same,Population Hoechst High Intensity Objects (%),[6],7%
same,Population Membrane Permeable-Phenotype (%),[6],0%
same,Population Mitochondria Different-Phenotype (%),[6],66% and 76%
same,Population Normal (%),[6],92%
same,Population Pyknosed Nuclei (%),[6],16% and 11%
same,Population Tubulin-Different-Phenotype (%),[6],66% and 74%
